Laboratory results reported in ChEMBL document CHEMBL1152672, “Side chain azasteroids and thiasteroids as sterol methyltransferase inhibitors in ergosterol biosynthesis” (2009).
Converted amounts (≈) assume the structure as drawn. The source made the active and inactive calls. The rule behind the calls is not given here.

Experiments:
[1] = molecular target: T1, Sterol 24-C-methyltransferase (Yarrowia lipolytica) (UniProt Q6C2D9); test: Inhibition of Yarrowia lipolytica 24-SMT assessed as zymosterol-3-trimethylsilyl derivative level at 2 ug/mL after 48 hrs by GC-MS analysis relative to untreated control; parameters: scale not given: the % may be the effect or the level left
T1 sequence (whole entry): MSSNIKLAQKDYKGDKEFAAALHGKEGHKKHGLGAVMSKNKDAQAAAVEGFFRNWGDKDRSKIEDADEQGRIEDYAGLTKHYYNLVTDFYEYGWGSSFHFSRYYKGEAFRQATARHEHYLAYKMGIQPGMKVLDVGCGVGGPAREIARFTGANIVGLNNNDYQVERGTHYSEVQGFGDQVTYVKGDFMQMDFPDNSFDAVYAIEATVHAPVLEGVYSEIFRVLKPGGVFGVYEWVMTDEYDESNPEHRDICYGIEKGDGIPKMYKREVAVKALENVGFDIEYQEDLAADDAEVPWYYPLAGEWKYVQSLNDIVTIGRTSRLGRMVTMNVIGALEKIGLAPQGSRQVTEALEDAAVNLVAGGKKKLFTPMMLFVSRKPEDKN
Outline: (§1)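 Whole-cell sterol profiling. Y. lipolytica at 50,000 CFU/mL was exposed to compounds added from ethanol for 48 ± 2 h at 28 °C, and the MIC/2 and/or MIC/4 wells were used. Cells were pelleted and PBS-washed, then saponified in 1 M NaOH at 70 °C for 1 h. Sterols were extracted into TBME with a cholesterol internal standard and silylated to TMS ethers. GC-MS full scan, with each sterol given as % of total integrated quantifier-ion area.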

[2] = molecular target: T1, Sterol 24-C-methyltransferase (Yarrowia lipolytica); test: Inhibition of Yarrowia lipolytica 24-SMT assessed as dehydroergosterol-3-trimethylsilyl derivative at 2 ug/mL after 48 hrs by GC-MS analysis relative to untreated control; parameters: scale not given: the % may be the effect or the level left; outline: as §1
[3] = molecular target: T1, Sterol 24-C-methyltransferase (Yarrowia lipolytica); test: Inhibition of Yarrowia lipolytica 24-SMT assessed as 5-dehydroepisterol-3-trimethylsilyl derivative at 2 ug/mL after 48 hrs by GC-MS analysis relative to untreated control; parameters: scale not given: the % may be the effect or the level left; outline: as §1
[4] = system: Yarrowia lipolytica; test: Antimicrobial activity against Yarrowia lipolytica after 48 hrs; assay type: functional
Outline: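 Broth dilution MIC per DIN 58940-84. Log-phase Y. lipolytica in yeast extract/peptone/glucose medium, counted against a 0.5 McFarland standard (A570) and seeded at 50,000 CFU/mL in 2 mL wells. Compounds added from ethanol; final concentrations 2 to 0.06125 µg/mL unless otherwise stated. Plates incubated 48 ± 2 h at 28 °C. MIC is the lowest concentration with no visible growth.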

[5] = molecular target: T1, Sterol 24-C-methyltransferase (Yarrowia lipolytica); test: Inhibition of Yarrowia lipolytica 24-SMT assessed as cholesta-5,7,24-trien-3-trimethylsilyl derivative at 2 ug/mL after 48 hrs by GC-MS analysis relative to untreated control; parameters: scale not given: the % may be the effect or the level left; outline: as §1
[6] = molecular target: T1, Sterol 24-C-methyltransferase (Yarrowia lipolytica); test: Inhibition of Yarrowia lipolytica 24-SMT assessed as cholesta-7,24-dien-3-trimethylsilyl derivative at 0.06 ug/mL after 48 hrs by GC-MS analysis relative to untreated control; parameters: scale not given: the % may be the effect or the level left; outline: as §1
[7] = molecular target: T1, Sterol 24-C-methyltransferase (Yarrowia lipolytica); test: Inhibition of Yarrowia lipolytica 24-SMT assessed as 5-dehydroepisterol-3-trimethylsilyl derivative at 0.06 ug/mL after 48 hrs by GC-MS analysis relative to untreated control; parameters: scale not given: the % may be the effect or the level left; outline: as §1
[8] = molecular target: T1, Sterol 24-C-methyltransferase (Yarrowia lipolytica); test: Inhibition of Yarrowia lipolytica 24-SMT assessed as cholesta-5,7,24-trien-3-trimethylsilyl derivative at 0.06 ug/mL after 48 hrs by GC-MS analysis relative to untreated control; parameters: scale not given: the % may be the effect or the level left; outline: as §1
[9] = molecular target: T1, Sterol 24-C-methyltransferase (Yarrowia lipolytica); test: Inhibition of Yarrowia lipolytica 24-SMT assessed as dehydroergosterol-3-trimethylsilyl derivative at 0.06 ug/mL after 48 hrs by GC-MS analysis relative to untreated control; parameters: scale not given: the % may be the effect or the level left; outline: as §1
[10] = molecular target: T1, Sterol 24-C-methyltransferase (Yarrowia lipolytica); test: Inhibition of Yarrowia lipolytica 24-SMT assessed as cholesta-7,24-dien-3-trimethylsilyl derivative at 2 ug/mL after 48 hrs by GC-MS analysis relative to untreated control; parameters: scale not given: the % may be the effect or the level left; outline: as §1
[11] = system: Yarrowia lipolytica; test: Antimicrobial activity against Yarrowia lipolytica by agar diffusion test; assay type: functional, organism-based
[12] = molecular target: T1, Sterol 24-C-methyltransferase (Yarrowia lipolytica); test: Inhibition of Yarrowia lipolytica 24-sterol C-methyltransferase assessed as ergosterol-3-trimethylsilyl derivative level at 0.06 ug/mL after 48 hrs by GC-MS analysis relative to untreated control; parameters: scale not given: the % may be the effect or the level left; outline: as §1
[13] = molecular target: T1, Sterol 24-C-methyltransferase (Yarrowia lipolytica); test: Inhibition of Yarrowia lipolytica 24-SMT assessed as dehydroergosterol-3-trimethylsilyl derivative at 0.1 ug/mL after 48 hrs by GC-MS analysis relative to untreated control; parameters: scale not given: the % may be the effect or the level left; outline: as §1
[14] = molecular target: T1, Sterol 24-C-methyltransferase (Yarrowia lipolytica); test: Inhibition of Yarrowia lipolytica 24-SMT assessed as cholesta-5,7,24-trien-3-trimethylsilyl derivative at 0.1 ug/mL after 48 hrs by GC-MS analysis relative to untreated control; parameters: scale not given: the % may be the effect or the level left; outline: as §1
[15] = molecular target: T1, Sterol 24-C-methyltransferase (Yarrowia lipolytica); test: Inhibition of Yarrowia lipolytica 24-SMT assessed as zymosterol-3-trimethylsilyl derivative level at 0.1 ug/mL after 48 hrs by GC-MS analysis relative to untreated control; parameters: scale not given: the % may be the effect or the level left; outline: as §1
[16] = molecular target: T1, Sterol 24-C-methyltransferase (Yarrowia lipolytica); test: Inhibition of Yarrowia lipolytica 24-SMT assessed as 5-dehydroepisterol-3-trimethylsilyl derivative at 0.1 ug/mL after 48 hrs by GC-MS analysis relative to untreated control; parameters: scale not given: the % may be the effect or the level left; outline: as §1
[17] = molecular target: T1, Sterol 24-C-methyltransferase (Yarrowia lipolytica); test: Inhibition of Yarrowia lipolytica 24-SMT assessed as cholesta-7,24-dien-3-trimethylsilyl derivative at 0.2 ug/mL after 48 hrs by GC-MS analysis relative to untreated control; parameters: scale not given: the % may be the effect or the level left; outline: as §1
[18] = molecular target: T1, Sterol 24-C-methyltransferase (Yarrowia lipolytica); test: Inhibition of Yarrowia lipolytica 24-SMT assessed as dehydroergosterol-3-trimethylsilyl derivative at 0.2 ug/mL after 48 hrs by GC-MS analysis relative to untreated control; parameters: scale not given: the % may be the effect or the level left; outline: as §1
[19] = molecular target: T1, Sterol 24-C-methyltransferase (Yarrowia lipolytica); test: Inhibition of Yarrowia lipolytica 24-SMT assessed as ergosterol-3-trimethylsilyl derivative level at 0.2 ug/mL after 48 hrs by GC-MS analysis relative to untreated control; parameters: scale not given: the % may be the effect or the level left; outline: as §1
[20] = molecular target: T1, Sterol 24-C-methyltransferase (Yarrowia lipolytica); test: Inhibition of Yarrowia lipolytica 24-SMT assessed as cholesta-5,7,24-trien-3-trimethylsilyl derivative at 0.2 ug/mL after 48 hrs by GC-MS analysis relative to untreated control; parameters: scale not given: the % may be the effect or the level left; outline: as §1
[21] = molecular target: T1, Sterol 24-C-methyltransferase (Yarrowia lipolytica); test: Inhibition of Yarrowia lipolytica 24-SMT assessed as 5-dehydroepisterol-3-trimethylsilyl derivative at 0.2 ug/mL after 48 hrs by GC-MS analysis relative to untreated control; parameters: scale not given: the % may be the effect or the level left; outline: as §1
[22] = molecular target: T1, Sterol 24-C-methyltransferase (Yarrowia lipolytica); test: Inhibition of Yarrowia lipolytica 24-SMT assessed as lanosterol-3-trimethylsilyl derivative at 0.1 ug/mL after 48 hrs by GC-MS analysis relative to untreated control; parameters: scale not given: the % may be the effect or the level left; outline: as §1
[23] = molecular target: T1, Sterol 24-C-methyltransferase (Yarrowia lipolytica); test: Inhibition of Yarrowia lipolytica 24-SMT assessed as cholesta-7,24-dien-3-trimethylsilyl derivative at 0.1 ug/mL after 48 hrs by GC-MS analysis relative to untreated control; parameters: scale not given: the % may be the effect or the level left; outline: as §1
[24] = molecular target: T1, Sterol 24-C-methyltransferase (Yarrowia lipolytica); test: Inhibition of Yarrowia lipolytica 24-SMT assessed as lanosterol-3-trimethylsilyl derivative at 0.06 ug/mL after 48 hrs by GC-MS analysis relative to untreated control; parameters: scale not given: the % may be the effect or the level left; outline: as §1

With CNC[C@@H](C)[C@H]1CC[C@H]2C3=CC[C@H]4C[C@@H](O)CC[C@]4(C)[C@H]3CC[C@]12C the Activity [1] was 1.6%, the Activity [2] was 55.4% and the Activity [3] was 2.6%. For the same compound, the MIC [4] was greater than 2 µg/mL and the Activity [5] was 40.4%.
For CCCCNC[C@@H](C)[C@H]1CC[C@H]2C3=CC[C@H]4C[C@@H](O)CC[C@]4(C)[C@H]3CC[C@]12C, the Activity [6] was 5%, the Activity [7] was 4.7% and the Activity [8] was 47.9%. It also gave an MIC [4] of 0.25 µg/mL (≈ 0.645 µM) and an Activity [9] of 42.4%.
CCCC[S+](C)C[C@@H](C)[C@H]1CC[C@H]2C3=CC[C@H]4C[C@@H](O)CC[C@]4(C)[C@H]3CC[C@]12C.[I-] (mixture of isomers) gave an Activity [10] of 3.5%, an Activity [2] of 7.8% and an Activity [3] of 1%. The MIC [4] was greater than 2 µg/mL and the Activity [5] was 87.5%.
With C[C@H](/C=C/c1ccccn1)[C@H]1CC[C@H]2C3=CCC4C[C@@H](O)CC[C@]4(C)[C@H]3CC[C@]12C (stereo partly specified) the MIC [11] was “inactive”.
With CCCNCC[C@@H](C)[C@H]1CC[C@H]2C3=CC[C@H]4C[C@@H](O)CC[C@]4(C)[C@H]3CC[C@]12C the Activity [6] was 5.4%, the Activity [7] was 2.9% and the Activity [12] was 5%. For the same compound, the Activity [8] was 60.8%, the MIC [4] was 0.25 µg/mL (≈ 0.645 µM) and the Activity [9] was 25.9%.
With CCCNC[C@@H](C)[C@H]1CC[C@H]2C3=CC[C@H]4C[C@@H](O)CC[C@]4(C)[C@H]3CC[C@]12C the Activity [13] was 47.3%, the Activity [14] was 48.5% and the Activity [15] was 0.5%. The MIC [4] was 0.25 µg/mL (≈ 0.669 µM) and the Activity [16] was 3.7%.
In the case of CCNC[C@@H](C)[C@H]1CC[C@H]2C3=CC[C@H]4C[C@@H](O)CC[C@]4(C)[C@H]3CC[C@]12C, the Activity [17] is reported as 3.6%, the Activity [18] is reported as 64.7% and the Activity [19] is reported as 3.4%. The Activity [20] was 25.5%, the MIC [4] was 2 µg/mL (≈ 5.56 µM) and the Activity [21] was 2.8%.
CC(C)CNC[C@@H](C)[C@H]1CC[C@H]2C3=CC[C@H]4C[C@@H](O)CC[C@]4(C)[C@H]3CC[C@]12C showed an Activity [22] of 0.3%, an Activity [13] of 47.6% and an Activity [14] of 43.3%. The Activity [15] was 1.2%, the Activity [23] was 3.1% and the MIC [4] was 0.25 µg/mL (≈ 0.645 µM). The Activity [16] was 4.4%.
C[C@H](/C=C/c1cc[n+](C)cc1)[C@H]1CCC2C3=CCC4C[C@@H](O)CC[C@]4(C)C3CC[C@@]21C.[I-] (stereo partly specified) showed an Activity [7] of 1.8%, an Activity [24] of 0.2% and an Activity [12] of 11.8%. The Activity [8] was 18.3%, the MIC [4] was 0.5 µg/mL and the Activity [9] was 67.9%.
